Assay results: ChEMBL document CHEMBL3352533, “Multi-dimensional target profiling of N,4-diaryl-1,3-thiazole-2-amines as potent inhibitors of eicosanoid metabolism” (Eur J Med Chem, 2014)

Assays:
[1] = target: T1, Polyunsaturated fatty acid lipoxygenase ALOX12 (Homo sapiens) (UniProt P18054); assay: Inhibition of 12-LO-mediated 12-HPETE formation in human platelets using arachidonic acid as substrate assessed as residual activity at 50 uM preincubated for 15 mins before substrate addition measured after 10 mins
T1 sequence (whole entry): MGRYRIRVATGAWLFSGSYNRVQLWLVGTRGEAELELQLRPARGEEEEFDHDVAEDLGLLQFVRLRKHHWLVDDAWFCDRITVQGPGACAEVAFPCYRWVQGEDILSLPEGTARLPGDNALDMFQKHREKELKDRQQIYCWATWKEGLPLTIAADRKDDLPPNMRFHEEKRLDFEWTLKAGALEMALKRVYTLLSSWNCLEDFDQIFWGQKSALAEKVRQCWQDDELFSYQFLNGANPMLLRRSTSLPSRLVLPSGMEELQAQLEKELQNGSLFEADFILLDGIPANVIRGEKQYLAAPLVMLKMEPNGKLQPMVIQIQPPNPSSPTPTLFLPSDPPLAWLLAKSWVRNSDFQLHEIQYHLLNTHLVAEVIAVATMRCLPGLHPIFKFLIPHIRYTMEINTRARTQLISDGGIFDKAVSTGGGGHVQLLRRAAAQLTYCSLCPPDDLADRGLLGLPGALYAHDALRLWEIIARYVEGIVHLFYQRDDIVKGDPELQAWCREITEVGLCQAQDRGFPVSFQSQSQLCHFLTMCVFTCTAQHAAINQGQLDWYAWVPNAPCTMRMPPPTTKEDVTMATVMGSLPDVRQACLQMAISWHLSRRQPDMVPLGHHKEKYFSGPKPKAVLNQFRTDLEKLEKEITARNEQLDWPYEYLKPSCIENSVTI
Procedure, shortened: (§1)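 Freshly isolated human platelets (10^8 in 1 ml PBS pH 7.4 with 1 mg/ml glucose and 1 mM CaCl2) preincubated with compound or DMSO 15 min at 37 °C, then 10 µM AA added; 10 min at 37 °C, stopped with ice-cold methanol. HPLC: 12-H(P)ETE for 12-LO, 12-HHT for COX-1; percent of DMSO control, n ≥ 3, mean ± S.E.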

[2] = target: T2, Polyunsaturated fatty acid lipoxygenase ALOX15 (Homo sapiens) (UniProt P16050); assay: Inhibition of 15-LO1-mediated 15-HPETE formation in human eosinophil using arachidonic acid as substrate assessed as residual activity at 50 uM preincubated for 15 mins before substrate addition measured after 10 mins
T2 sequence (whole entry): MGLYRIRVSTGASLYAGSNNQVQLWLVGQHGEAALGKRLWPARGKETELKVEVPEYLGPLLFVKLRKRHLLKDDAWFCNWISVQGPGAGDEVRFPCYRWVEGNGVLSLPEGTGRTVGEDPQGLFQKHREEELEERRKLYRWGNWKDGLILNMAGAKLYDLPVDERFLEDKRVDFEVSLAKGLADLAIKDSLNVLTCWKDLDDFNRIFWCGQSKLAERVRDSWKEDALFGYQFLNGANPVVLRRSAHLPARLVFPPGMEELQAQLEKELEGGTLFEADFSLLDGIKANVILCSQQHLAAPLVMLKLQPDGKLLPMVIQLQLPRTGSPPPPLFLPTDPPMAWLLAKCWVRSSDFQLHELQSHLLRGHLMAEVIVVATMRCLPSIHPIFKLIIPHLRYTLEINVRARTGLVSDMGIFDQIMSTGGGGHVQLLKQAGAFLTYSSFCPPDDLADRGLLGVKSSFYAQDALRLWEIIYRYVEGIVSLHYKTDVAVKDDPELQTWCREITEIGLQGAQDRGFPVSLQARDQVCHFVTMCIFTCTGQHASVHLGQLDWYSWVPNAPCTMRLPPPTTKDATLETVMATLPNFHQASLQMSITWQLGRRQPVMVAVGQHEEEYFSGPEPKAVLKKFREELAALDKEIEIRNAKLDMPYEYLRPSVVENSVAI
Procedure, shortened: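 Freshly isolated human PMNL (5 × 10^6/ml PBS-glucose, 1 mM CaCl2), with 15-LO1 from contaminating eosinophils, preincubated with compound 15 min at 37 °C; stimulated with 2.5 µM A23187 plus 20 µM AA for 10 min at 37 °C, methanol stop. 15-H(P)ETE peak quantified by HPLC as percent of DMSO control; n ≥ 3, mean ± S.E.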

[3] = target: T3, Prostaglandin G/H synthase 2 (Homo sapiens) (UniProt P35354); assay: Inhibition of COX2-mediated PGE2 formation in IL1beta/TNFalpha-stimulated human HeLa cells using arachidonic acid as substrate assessed as residual activity at 50 uM measured after 30 mins by ELISA; assay type: cell-based
T3 sequence (whole entry): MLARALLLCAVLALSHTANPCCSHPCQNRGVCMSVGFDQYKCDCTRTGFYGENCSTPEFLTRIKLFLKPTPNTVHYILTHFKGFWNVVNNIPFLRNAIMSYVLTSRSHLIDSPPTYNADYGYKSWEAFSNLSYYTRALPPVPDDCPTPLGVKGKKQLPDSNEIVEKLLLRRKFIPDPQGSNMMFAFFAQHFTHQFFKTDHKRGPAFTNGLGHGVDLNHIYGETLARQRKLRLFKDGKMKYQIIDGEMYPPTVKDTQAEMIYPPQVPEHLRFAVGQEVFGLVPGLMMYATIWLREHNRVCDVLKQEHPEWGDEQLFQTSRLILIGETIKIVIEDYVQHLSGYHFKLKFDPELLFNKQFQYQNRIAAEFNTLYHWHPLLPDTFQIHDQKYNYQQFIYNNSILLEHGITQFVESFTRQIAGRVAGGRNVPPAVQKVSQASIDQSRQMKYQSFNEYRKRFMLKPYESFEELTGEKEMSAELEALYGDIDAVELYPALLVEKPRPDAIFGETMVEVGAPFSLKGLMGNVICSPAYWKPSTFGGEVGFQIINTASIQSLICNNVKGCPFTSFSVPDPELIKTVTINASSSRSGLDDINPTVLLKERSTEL
Procedure, shortened: (§2)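 HeLa cells (3 × 10^4/well) grown 24 h, then induced with 1 ng/ml IL1β and 5 ng/ml TNFα for 24 h; washed three times with PBS containing fatty-acid-free BSA 1 mg/ml. Medium with cytokines plus compound or DMSO for 30 min, stopped on ice; supernatant PGE2 by ELISA, percent of DMSO control. Three experiments, mean ± S.E.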

[4] = target: Prostaglandin G/H synthase 1 (Homo sapiens) (UniProt P23219); assay: Inhibition of COX1 in human platelets using arachidonic acid as substrate assessed as residual activity at 50 uM preincubated for 15 mins before substrate addition measured after 10 mins; procedure, shortened: as §1
[5] = Cytotoxicity against human U937 cells at 30 uM after 48 hrs by LDH assay; assay type: cell-based; conditions: u-937, 48 h
Procedure, shortened: (§3)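 U937 cells (DSMZ; RPMI, 10% FCS, 37 °C, 5% CO2) seeded at 1.5 × 10^4 cells/well, exposed to test agent or DMSO vehicle for 48 h. Supernatant collected after centrifugation; LDH release quantified by kit, expressed relative to detergent-lysed maximum (100%). Three experiments, mean ± S.E.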

[6] = target: Prostaglandin G/H synthase 1 (Homo sapiens) (UniProt P23219); assay: Inhibition of COX1 in human platelets using arachidonic acid as substrate assessed as residual activity at 10 uM preincubated for 15 mins before substrate addition measured after 10 mins; procedure, shortened: as §1
[7] = target: T3, Prostaglandin G/H synthase 2 (Homo sapiens); assay: Inhibition of COX2-mediated PGE2 formation in IL1beta/TNFalpha-stimulated human HeLa cells using arachidonic acid as substrate assessed as residual activity at 10 uM measured after 30 mins by ELISA; assay type: cell-based; procedure, shortened: as §2
[8] = Cytotoxicity against human U937 cells at 100 uM after 48 hrs by LDH assay; assay type: cell-based; conditions: u-937, 48 h; procedure, shortened: as §3

Chain of Prostaglandin G/H synthase 1 (Homo sapiens) (P23219 whole entry): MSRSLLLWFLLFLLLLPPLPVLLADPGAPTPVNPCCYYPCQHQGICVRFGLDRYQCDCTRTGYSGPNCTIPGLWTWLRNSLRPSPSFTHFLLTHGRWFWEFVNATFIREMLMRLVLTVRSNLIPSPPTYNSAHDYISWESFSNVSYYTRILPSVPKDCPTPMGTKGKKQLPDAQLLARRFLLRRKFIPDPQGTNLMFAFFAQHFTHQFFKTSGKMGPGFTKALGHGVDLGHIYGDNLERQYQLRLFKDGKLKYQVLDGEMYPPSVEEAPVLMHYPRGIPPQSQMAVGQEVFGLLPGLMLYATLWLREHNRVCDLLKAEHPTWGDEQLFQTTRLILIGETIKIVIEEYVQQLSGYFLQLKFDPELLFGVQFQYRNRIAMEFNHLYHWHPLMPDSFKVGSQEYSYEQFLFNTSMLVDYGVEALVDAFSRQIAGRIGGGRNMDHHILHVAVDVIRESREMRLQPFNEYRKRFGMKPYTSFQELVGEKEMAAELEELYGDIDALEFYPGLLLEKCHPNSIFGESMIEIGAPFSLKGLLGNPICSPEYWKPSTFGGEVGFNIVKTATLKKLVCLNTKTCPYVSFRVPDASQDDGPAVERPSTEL

## COc1ccc(Nc2nc(-c3ccccc3)cs2)cc1
[1]
  Activity: > 70%
[2]
  Activity: > 70%
[3]
  Activity: 3.2%
[4]
  Activity: 2.3%

## Clc1ccc(-c2csc(Nc3cc(Cl)cc(Cl)c3)n2)cc1
[1]
  Activity: > 70%
[2]
  Activity: > 70%
[3]
  Activity: 30.9%
[4]
  Activity: 2.3%

## CCOc1ccc(-c2csc(Nc3ccc(O)cc3)n2)cc1
[1]
  Activity: > 70%
[2]
  Activity: > 70%
[3]
  Activity: 2.1%
[4]
  Activity: 16.6%

## COc1ccc(Nc2nc(-c3ccc(Cl)cc3)cs2)cc1
[1]
  Activity: > 70%
[5]
  Activity: 1.6%
[2]
  Activity: > 70%
[3]
  Activity: 3.7%
[4]
  Activity: 25.6%

## FC(F)(F)c1cc(Nc2nc(-c3ccc(Cl)cc3)cs2)cc(C(F)(F)F)c1
[1]
  Activity: > 70%
[5]
  Activity: 18.2%
[2]
  Activity: > 70%
[3]
  Activity: 45.1%
[4]
  Activity: 13.7%

## Oc1ccc(-c2csc(Nc3ccc(F)cc3)n2)cc1
[1]
  Activity: 4.2%
[2]
  Activity: 53.7%
[3]
  Activity: 2.1%
[4]
  Activity: 2.1%

## Oc1ccc(Nc2nc(-c3ccc(Cl)cc3)cs2)cc1
[1]
  Activity: > 70%
[5]
  Activity: 17.5%
[2]
  Activity: > 70%
[3]
  Activity: 4.1%
[4]
  Activity: 28.6%

## Oc1ccccc1Nc1nc(-c2ccc(Cl)cc2)cs1
[1]
  Activity: > 70%
[6]
  Activity: 67.4%
[5]
  Activity: 0.9%
[2]
  Activity: > 70%
[7]
  Activity: 9.1%

## Oc1ccc(Nc2nc(-c3ccc(Cl)c(Cl)c3)cs2)cc1
[1]
  Activity: 32.6%
[6]
  Activity: 69.4%
[2]
  Activity: > 70%
[7]
  Activity: 15.1%

## Oc1ccc(-c2csc(Nc3ccc(Cl)cc3)n2)cc1
[1]
  Activity: > 70%
[5]
  Activity: 1.4%
[2]
  Activity: 43.1%
[3]
  Activity: 2.1%
[4]
  Activity: 3.5%

## Cc1ccc(-c2csc(Nc3ccc(O)cc3)n2)cc1
[1]
  Activity: > 70%
[5]
  Activity: 14%
[2]
  Activity: 44.6%
[3]
  Activity: 3.4%
[4]
  Activity: 18.5%

## FC(F)(F)c1ccc(Nc2nc(-c3ccc(Cl)cc3)cs2)cc1
[1]
  Activity: > 70%
[2]
  Activity: > 70%
[3]
  Activity: > 70%
[4]
  Activity: 2.7%

## COc1ccccc1Nc1nc(-c2ccc(Cl)cc2)cs1
[1]
  Activity: > 70%
[2]
  Activity: > 70%
[3]
  Activity: 5.3%
[4]
  Activity: 55.8%

## CC(c1cc2ccccc2s1)N(O)C(N)=O (stereo not given) [ZILEUTON]
[8]
  Activity: 1.5%

## Clc1ccc(-c2csc(Nc3ccccc3)n2)cc1
[1]
  Activity: > 70%
[2]
  Activity: > 70%
[3]
  Activity: 5%
[4]
  Activity: 7.7%

## Oc1cccc(Nc2nc(-c3ccc(Cl)cc3)cs2)c1
[1]
  Activity: > 70%
[2]
  Activity: 57%
[3]
  Activity: 2.7%
[4]
  Activity: 19.5%

## OC(c1ccc(Nc2nc(-c3ccc(Cl)cc3)cs2)cc1)(C(F)(F)F)C(F)(F)F
[1]
  Activity: > 70%
[5]
  Activity: 21.7%
[2]
  Activity: > 70%
[3]
  Activity: 42.9%
[4]
  Activity: 2.6%

## CCCCCC(O)c1cccc(OCc2ccc3ccccc3n2)c1 (stereo not given) [REV-5901]
[8]
  Activity: 28.3%

## Oc1ccc(Nc2nc(-c3ccccc3)cs2)cc1
[1]
  Activity: 34.9%
[5]
  Activity: 5.5%
[2]
  Activity: 13%
[3]
  Activity: 3.1%
[4]
  Activity: 16.2%

## Clc1ccc(-c2csc(Nc3ccc4c(c3)OCO4)n2)cc1
[1]
  Activity: > 70%
[2]
  Activity: > 70%
[3]
  Activity: 3.8%
[4]
  Activity: 3.2%

## CC(=O)c1ccc(Nc2nc(-c3ccc(F)cc3)cs2)cc1
[1]
  Activity: > 70%
[2]
  Activity: > 70%
[3]
  Activity: 9.1%
[4]
  Activity: 56.1%

## CC(=O)c1cccc(Nc2nc(-c3ccc(Cl)cc3)cs2)c1
[1]
  Activity: > 70%
[2]
  Activity: > 70%
[3]
  Activity: 59.9%
[4]
  Activity: 38.7%

## Nc1ccc(-c2csc(Nc3ccc(O)cc3)n2)cc1
[1]
  Activity: > 70%
[2]
  Activity: > 70%
[3]
  Activity: 3.3%
[4]
  Activity: 26.7%

## Clc1ccc(-c2csc(Nc3ccc(N4CCOCC4)cc3)n2)cc1
[1]
  Activity: > 70%
[2]
  Activity: > 70%
[3]
  Activity: > 70%
[4]
  Activity: > 70%

## Clc1ccc(-c2csc(Nc3ccc4c(c3)OCCO4)n2)cc1
[1]
  Activity: > 70%
[2]
  Activity: > 70%
[3]
  Activity: 5.5%
[4]
  Activity: 6%

## O=S(=O)(c1ccc(-c2csc(Nc3ccc(Cl)cc3)n2)cc1)N1CCOCC1
[1]
  Activity: > 70%
[2]
  Activity: 41.3%
[3]
  Activity: 39.1%
[4]
  Activity: > 70%

## FC(F)(F)Oc1ccc(Nc2nc(-c3ccc(Cl)cc3)cs2)cc1
[1]
  Activity: > 70%
[2]
  Activity: > 70%
[3]
  Activity: 17.8%
[4]
  Activity: 1.1%

## Oc1cccc(Nc2nc(-c3ccccc3)cs2)c1
[1]
  Activity: > 70%
[2]
  Activity: > 70%
[3]
  Activity: 2.4%
[4]
  Activity: 4.1%

## COc1ccc(Nc2nc(-c3ccc(Cl)cc3)cs2)c(OC)c1
[1]
  Activity: > 70%
[2]
  Activity: > 70%
[3]
  Activity: 18.4%
[4]
  Activity: > 70%

## COc1ccc(-c2csc(Nc3ccccc3)n2)cc1
[1]
  Activity: > 70%
[2]
  Activity: 50.3%
[3]
  Activity: 2.3%
[4]
  Activity: 2%

## COc1ccc(Nc2nc(-c3ccc(Cl)cc3)cs2)cc1OC
[1]
  Activity: > 70%
[2]
  Activity: > 70%
[3]
  Activity: 8.6%
